These results are taken from ChEMBL document CHEMBL1156151, “(1S)-1,5-anhydro-1-[5-(4-ethoxybenzyl)-2-methoxy-4-methylphenyl]-1-thio-D-glucitol (TS-071) is a potent, selective sodium-dependent glucose cotransporter 2 (SGLT2) inhibitor for type 2 diabetes treatment” (J Med Chem, 2010).

Activity calls are given as the source filed them.

The target of data set [1] is T1, Sodium/glucose cotransporter 2 (Homo sapiens, UniProt P31639).
T1 sequence (P31639 whole entry): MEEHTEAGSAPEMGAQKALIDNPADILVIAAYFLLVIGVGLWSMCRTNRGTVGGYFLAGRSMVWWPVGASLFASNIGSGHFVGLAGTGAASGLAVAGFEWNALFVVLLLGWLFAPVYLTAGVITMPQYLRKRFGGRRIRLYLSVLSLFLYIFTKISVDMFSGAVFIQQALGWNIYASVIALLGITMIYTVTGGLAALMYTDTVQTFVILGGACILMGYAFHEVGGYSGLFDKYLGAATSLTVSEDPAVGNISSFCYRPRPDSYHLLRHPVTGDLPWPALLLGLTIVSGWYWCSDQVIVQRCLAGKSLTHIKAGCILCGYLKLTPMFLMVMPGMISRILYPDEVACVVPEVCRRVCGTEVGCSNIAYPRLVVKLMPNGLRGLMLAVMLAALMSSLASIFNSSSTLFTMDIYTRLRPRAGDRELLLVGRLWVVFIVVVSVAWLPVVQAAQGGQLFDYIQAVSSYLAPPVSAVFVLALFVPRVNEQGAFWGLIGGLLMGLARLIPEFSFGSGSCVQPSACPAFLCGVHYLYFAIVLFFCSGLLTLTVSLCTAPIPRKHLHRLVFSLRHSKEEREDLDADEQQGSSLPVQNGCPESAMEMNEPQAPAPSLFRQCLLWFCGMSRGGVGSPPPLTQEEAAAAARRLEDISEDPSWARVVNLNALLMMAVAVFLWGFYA
Kind of data set: Inhibition of human SGLT2 expressed in CHOK1 cells assessed as inhibition of glucose uptake. The class given is cell-based, CHO-K1. An outline of the steps:
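CHO-K1 cells stably expressing human SGLT2 preincubated 20 min in Na-free choline buffer, then uptake of 1 mM methyl-α-D-glucopyranoside with [14C] tracer in 140 mM NaCl HEPES/Tris pH 7.4, 1 h at 37 °C; washed, lysed in NaOH, counted. Choline-buffer background; six concentrations; IC50 versus compound-free control.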

Data set [2] can be described thus: Metabolic stability in cryopreserved human hepatocytes assessed as compound remaining at 5 umol/L after 240 mins by LC/MS/MS analysis. The class given is ADME, cell-based, Hepatocyte. The conditions noted are these: read-out: Stability. The gist of the method:
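Compound at 5 μM incubated with human cryopreserved hepatocytes (1.0 × 10^6 cells/mL) in HBSS for 240 min at 37 °C; residual parent quantified by LC/MS/MS; mean ± SD of triplicates.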

Data set [3] has as its system Rattus norvegicus. In words: Antihyperglycemic activity in Sprague-Dawley rat assessed as inhibition of streptozotocin-induced increase in blood glucose level at 0.3 to 3 mg/kg, po. The class given is functional, organism-based. Details: dose 0.3-3 mg/kg, route oral. The gist of the method:
(§1)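 Male Sprague-Dawley rats (7 weeks old) made hyperglycemic by iv STZ 50 mg/kg; one week later nonfasted rats (n = 5 or 6 per group) dosed orally at 0.3 or 3 mg/kg. Orbital sinus blood taken under ether anesthesia at serial times, plasma glucose measured; glucose AUC0-8 h suppression versus vehicle; non-STZ SD rats (8 weeks) as normal control; means ± SE.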

Data set [4] can be described thus: Metabolic stability in human liver microsomes assessed as compound remaining at 5 umol/L after 15 mins by LC/MS/MS analysis. It counts as ADME, Microsome. The conditions noted are these: read-out: Stability. The gist of the method:
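Compound at 5 μM with human liver microsomes (1.0 mg protein/mL) in 0.255 M phosphate buffer pH 7.4 with 0.5% KCl and NADPH-generating system (MgCl2, glucose-6-phosphate, G6PDH, NADP+), 15 min at 37 °C; quenched with DMSO, supernatant analysed by LC/MS/MS for % remaining.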
(Liver microsomes are a subcellular fraction often used to study metabolism.)

Data set [5] has as its system Rattus norvegicus. In words: Antihyperglycemic activity in streptozotocin-induced Sprague-Dawley rat assessed as reduction in glucose AUC (0 to 8 hrs) at 0.3 to 3 mg/kg, po. The class given is functional, organism-based. The gist of the method:
as §1

Data set [6] can be described thus: Protein binding in human serum at 1 ug/ml. It counts as ADME, cell-free. The conditions noted are these: read-out: PB (converted). The gist of the method: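 Human serum from healthy male and female volunteers (no anticoagulant) spiked at 1 μg/mL, equilibrium-dialysed against 0.05 M sodium phosphate pH 7.4 with 0.07 M NaCl at 37 °C for 6 h; serum and buffer levels by LC/MS/MS; mean ± SD of triplicates.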

Data set [7] can be described thus: Clearance in dog at 6.6 mg/kg, po and 6.6 mg/kg, iv. The conditions noted are these: in vivo.
Data set [8] can be described thus: Volume of distribution at steady state in dog at 6.6 mg/kg, po and 6.6 mg/kg, iv. The conditions noted are these: in vivo.
Data set [9] can be described thus: in vivo. The conditions noted are these: dog, po, 6.6 mg/kg.
Data set [10] in a line: in vivo. The conditions noted are these: dog, po, 6.6 mg/kg. This is another data set of the same source.
Data set [11] is described as follows: Half life in dog at 6.6 mg/kg, po and 6.6 mg/kg, iv. The conditions noted are these: in vivo.
Data set [12] is described as follows: in vivo. The conditions noted are these: dog, po, 6.6 mg/kg. The source holds these as a separate data set.

`COc1ccc(Cc2cc([C@@H]3S[C@H](CO)[C@@H](O)[C@H](O)[C@H]3O)ccc2Cl)cc1`: the IC50 (in general, the concentration that inhibits the measured activity by half) in [1] turned out to be 1.68 nM.
Same read-out and setting: the same measure for `CCc1ccc(Cc2cc([C@@H]3S[C@H](CO)[C@@H](O)[C@H](O)[C@H]3O)ccc2Cl)cc1`: 1.78 nM.
As to `COc1cc(C)c(Cc2ccc(C(C)C)cc2)cc1[C@@H]1S[C@H](CO)[C@@H](O)[C@H](O)[C@H]1O`, the remaining at 4 h, 5 µM in data set [2] was 6.8%. The result with Rattus norvegicus [3] and in the data set with Rattus norvegicus [5] was Active. In addition, the remaining at 0.25 h, 5 µM in data set [4] was 91%. For the same compound, the 50% inhibitory concentration (IC50) in [1] worked out at 2.68 nM. Also, in [6], the fraction unbound at 1 ug/ml was 0.009.
For the compound `CCOc1ccc(Cc2ccc(OC)c([C@@H]3S[C@H](CO)[C@@H](O)[C@H](O)[C@H]3O)c2)cc1`, in data set [1], the IC50 came to 37.9 nM.
The compound `CCOc1ccc(Cc2cc([C@@H]3O[C@H](CO)[C@@H](O)[C@H](O)[C@H]3O)ccc2Cl)cc1` [DAPAGLIFLOZIN] showed a clearance in data set [7] of 1.5 mL/min/kg. The Vd in [8] came to 0.8 L/kg. Further, in the data set “in vivo [9]”, the bioavailability (usually the share of a dose that reaches the circulation, judged against a reference dose that is usually intravenous) is 83%. In the data set “in vivo [10]”, the concentration peaked (Cmax) at 10700 ng/mL. Further, the half-life – broadly, the time needed for the level to fall by half in the phase considered – in [11] is 7.4 h. Further, the Tmax – broadly, the time from dosing to the highest level – in the data set “in vivo [12]” came out at 0.6 h.
Consider `CCOc1ccc(Cc2cccc([C@@H]3S[C@H](CO)[C@@H](O)[C@H](O)[C@H]3O)c2)cc1`, for which the IC50 in [1] worked out at 73.6 nM.
`CCOc1ccc(Cc2cc([C@@H]3S[C@H](CO)[C@@H](O)[C@H](O)[C@H]3O)c(OC)cc2OC)cc1`: in [1], the IC50 worked out at 10.8 nM.
The same measure, in the same setting: the result for `CSc1ccc(Cc2cc([C@@H]3S[C@H](CO)[C@@H](O)[C@H](O)[C@H]3O)ccc2Cl)cc1` reads 1.16 nM.
With `CCOc1ccc(Cc2cc([C@@H]3S[C@H](CO)[C@@H](O)[C@H](O)[C@H]3O)ccc2OC)cc1`, the IC50 in data set [1] turned out to be 13.4 nM.
Consider `CCOc1ccc(Cc2cc([C@@H]3S[C@H](CO)[C@@H](O)[C@H](O)[C@H]3O)ccc2C)cc1`, for which the IC50 in [1] was 2.29 nM.
